According to ChEMBL document CHEMBL3351903, “A potent HDAC inhibitor, 1-alaninechlamydocin, from a Tolypocladium sp. induces G2/M cell cycle arrest and apoptosis in MIA PaCa-2 cells” (J Nat Prod, 2014):
Activity calls are given as the source filed them. The calls are words filed in the database; no cut-off is given here. Where a SMILES comes first, the peptide text is derived from it. [ ]: non-standard residue; d: D form. ξ: configuration not given here. Aoe(9ξ) = N[C@@H](CCCCCC(=O)C1CO1)C(=O)O; dPip = O=C(O)[C@H]1CCCCN1

What was measured:
[1] = Antiproliferative activity against human PANC1 cells after 48 hrs by MTT assay; assay type: functional; conditions: PANC-1, 48 h; for CC50: read-out: LC50 (the source's name)
How it was run: (§1)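 Cells held in RPMI with 5% FetalClone III and penicillin/streptomycin (50 U/mL, 50 μg/mL); hTERT-HPNE also given 10 ng/mL recombinant human EGF; used within 3 months of thaw. 48 h compound exposure, DMSO ≤1% final, then MTT.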

[2] = Antiproliferative activity against hTERT expressing immortalized human HPNE cells after 48 hrs by MTT assay; assay type: functional; conditions: for CC50: read-out: LC50 (the source's name); how it was run: as §1
[3] = (§2) Antiproliferative activity against human MIAPaCa2 cells after 48 hrs by MTT assay; assay type: functional; conditions: MIA PaCa-2, 48 h; how it was run: as §1
MIA PaCa-2 [4] = assay: Induction of PARP cleavage in human MIAPaCa2 cells at 20 nM after 20 hrs by SDS-PAGE and immunoblotting; assay type: functional, cell-based
How it was run: (§3)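 MIA PaCa-2 cells treated 20 h with vehicle, 8 or 20 nM. Total cell lysates run on SDS-PAGE and immunoblotted with a PARP antibody recognizing full-length and cleaved forms. Detection by HRP-conjugated secondary antibody.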

MIA PaCa-2 [5] = assay: Induction of cell cycle arrest in human MIAPaCa2 cells assessed as accumulation at S phase at 8 nM after 20 hrs by propidium iodide staining based flow cytometry (reference value: 30.6%); assay type: functional
How it was run: (§4)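 MIA PaCa-2 cells exposed 20 h to 8 or 20 nM, with vehicle-treated cells as comparison. Cells stained with propidium iodide and analysed by flow cytometry. Cell cycle phase distributions calculated by modelling software.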

MIA PaCa-2 [6] = assay: Induction of PARP cleavage in human MIAPaCa2 cells at 8 nM after 20 hrs by SDS-PAGE and immunoblotting; assay type: functional, cell-based; how it was run: as §3
MIA PaCa-2 [7] = assay: Antiproliferative activity against human MIAPaCa2 cells exposed to 25 nM compound incubated in human serum for 5 to 30 mins measured after 48 hrs by MTT assay; assay type: functional, cell-based
How it was run: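 Compound DMSO stock mixed 1:10 with human type AB serum and held at room temperature for 5, 10, 15 or 30 min. Aliquots then added to 5000 MIA PaCa-2 cells per well, 25 nM final. Cells grown 48 h, then viability read by MTT.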

[8] = target: Histone deacetylase (Homo sapiens) (UniProt Q13547+O15379+Q9UBN7+Q92769+Q9UQL6+Q8WUI4+Q9BY41+Q96DB2+P56524+Q9UKV0+Q969S8); assay: Inhibition of HDAC in human HeLa cell lysates after 30 mins by fluorescence based assay; assay type: protein assay
How it was run: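 Fluorometric kit assay using HeLa cell lysate with 100 μM acetylated substrate in assay buffer. Compound added at 20-fold stock, 30 min at 30 °C. Developer then releases the fluorophore from deacetylated substrate; read at ex 355/em 460 nm. Triplicate wells normalized to signal without inhibitor; IC50 by nonlinear regression.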

MIA PaCa-2 [9] = assay: Induction of cell cycle arrest in human MIAPaCa2 cells assessed as accumulation at G1 phase at 20 nM after 20 hrs by propidium iodide staining based flow cytometry (reference value: 50.2%); assay type: functional; how it was run: as §4
[10] = Half life in freshly prepared rat serum; assay type: ADME, cell-free
[11] = Half life in rat whole blood; assay type: ADME, tissue-based
MIA PaCa-2 [12] = assay: as §2; assay type: functional; how it was run: as §1

SMILES: O=C(CCCCCCC(=O)Nc1ccccc1)NO [VORINOSTAT]
- CC50 [1]: > 10 µM
- TGI [2]: > 10000 nM
- CC50 [2]: > 10 µM
- CC50 ([3]; read-out: LC50 (the source's name)): 4.85 µM

SMILES: C[C@@H]1NC(=O)[C@H](CCCCCC(=O)[C@@H]2CO2)NC(=O)[C@H]2CCCN2C(=O)[C@H](Cc2ccccc2)NC1=O
- Activity (MIA PaCa-2 [4]): Active
- Activity (MIA PaCa-2 [5]): 34.6%
- Activity (MIA PaCa-2 [6]): Active
- inhibition (MIA PaCa-2 [7]): Active
- inhibition [8]: Dose-dependent effect
- TGI [1]: 50 nM
- CC50 [1]: > 10 µM
- TGI [2]: 660 nM
- CC50 [2]: > 10 µM
- TGI [3]: 8.8 nM
- Activity (MIA PaCa-2 [9]): 19.6%

SMILES: CC1(C)NC(=O)[C@H](CCCCCC(=O)[C@H]2CO2)NC(=O)[C@H]2CCCN2C(=O)[C@H](Cc2ccccc2)NC1=O [CHLAMYDOCIN]
- half-life [10]: 8.7 min
- half-life [11]: 0.68 to 3.6 min

SMILES: O=C(CCCCC[C@@H]1NC(=O)[C@H]2CCCCN2C(=O)[C@H](Cc2ccccc2)NC(=O)[C@H](Cc2ccccc2)NC1=O)C1CO1 (some centres undefined) (cyclo(FF[dPip][Aoe(9ξ)]))
- growth inhibition (GI) (MIA PaCa-2 [12]): Active

SMILES: CCC(=O)CCCCC[C@@H]1NC(=O)[C@H]2CCCCN2C(=O)[C@H]([C@@H](C)CC)NC(=O)[C@H](Cc2cn(OC)c3ccccc23)NC1=O
- growth inhibition (GI) (MIA PaCa-2 [12]): Active
